The record followed here is ChEMBL document CHEMBL1687800, “Emergence of metallo-β-lactamase NDM-1-producing multidrug-resistant Escherichia coli in Australia” (2010).

What all share (assay type): functional
For experiment [1], the system named is Escherichia coli. Put plainly: Antibacterial activity against Escherichia coli isolate 271. An outline of the steps:
(§1)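 MICs of β-lactams read by Etest on Mueller-Hinton agar plates incubated at 37°C, with susceptibility categories assigned according to CLSI guidelines. Strains tested were a clinical urine isolate (E. coli 271), E. coli TOP10 carrying recombinant plasmid p271A expressing NDM-1, and the TOP10 reference strain.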

For experiment [2], the system named is Escherichia coli. Put plainly: Antibacterial activity against Escherichia coli TOP10 expressing metallo-beta-lactamase NDM-1. An outline of the steps: as §1
For experiment [3], the system named is Escherichia coli. Put plainly: Antibacterial activity against Escherichia coli TOP10. In outline: as §1

SMILES strings stand for the structures. Values after ≈ are worked out from the molar mass of the structure shown. Bounds are passed on as bounds.

In the case of `CC1(C)S[C@@H]2[C@H](NC(=O)[C@H](N)c3ccc(O)cc3)C(=O)N2[C@H]1C(=O)O` [AMOXICILLIN], the MIC in the experiment on Escherichia coli [1] was greater than 512 µg/mL; in the experiment with Escherichia coli [2] it was greater than 512 µg/mL; against Escherichia coli [3], 4 µg/mL (≈ 10.9 µM).
With `C[C@H]1[C@H](NC(=O)/C(=N\OC(C)(C)C(=O)O)c2csc(N)n2)C(=O)N1S(=O)(=O)O` [AZTREONAM], the MIC with Escherichia coli [1] came out at 64 µg/mL (≈ 147 µM); with Escherichia coli [2], 0.25 µg/mL (≈ 0.574 µM).
For the molecule `CO/N=C(\C(=O)N[C@@H]1C(=O)N2C(C(=O)[O-])=C(C[N+]3(C)CCCC3)CS[C@H]12)c1csc(N)n1` [CEFEPIME], the figures for the MIC against Escherichia coli [1] and against Escherichia coli [2] were 64 µg/mL (≈ 133 µM) and 16 µg/mL (≈ 33.3 µM), respectively.
For the molecule `CO/N=C(\C(=O)N[C@@H]1C(=O)N2C(C(=O)O)=C(COC(C)=O)CS[C@H]12)c1csc(N)n1` [CEFOTAXIME], the figures for the MIC against Escherichia coli [1], in the experiment with Escherichia coli [2] and against Escherichia coli [3] were 512 µg/mL (≈ 1120 µM), 256 µg/mL (≈ 562 µM) and 0.12 µg/mL (≈ 0.263 µM), respectively.
With `CO[C@@]1(NC(=O)Cc2cccs2)C(=O)N2C(C(=O)O)=C(COC(N)=O)CS[C@@H]21` [CEFOXITIN], the MIC against Escherichia coli [1] was found to be 512 µg/mL (≈ 1200 µM); against Escherichia coli [2], 256 µg/mL (≈ 599 µM); against Escherichia coli [3] it was 4 µg/mL (≈ 9.36 µM).
As to `CC(C)(O/N=C(\C(=O)N[C@@H]1C(=O)N2C(C(=O)[O-])=C(C[n+]3ccccc3)CS[C@H]12)c1csc(N)n1)C(=O)O` [CEFTAZIDIME], the minimal inhibitory concentration (MIC) with Escherichia coli [1] stood at 256 µg/mL (≈ 468 µM); in the experiment with Escherichia coli [2], 128 µg/mL (≈ 234 µM); against Escherichia coli [3], 0.06 µg/mL (≈ 0.11 µM).
As to `C[C@@H](O)[C@H]1C(=O)N2C(C(=O)O)=C(S[C@@H]3CN[C@H](C(=O)Nc4cccc(C(=O)O)c4)C3)[C@H](C)[C@H]12` [ERTAPENEM], the MIC was 32 µg/mL (≈ 67.3 µM) with Escherichia coli [1], 3 µg/mL (≈ 6.31 µM) in the experiment on Escherichia coli [2] and 0.06 µg/mL (≈ 0.126 µM) against Escherichia coli [3].
Regarding `C[C@@H](O)[C@H]1C(=O)N2C(C(=O)O)=C(SCCNC=N)C[C@H]12` [IMIPENEM ANHYDROUS], the MIC against Escherichia coli [1] was 6 µg/mL (≈ 20 µM); in the experiment with Escherichia coli [2], 4 µg/mL (≈ 13.4 µM).
Turning to `C[C@@H](O)[C@H]1C(=O)N2C(C(=O)O)=C(S[C@@H]3CN[C@H](C(=O)N(C)C)C3)[C@H](C)[C@H]12` [MEROPENEM], the values for the MIC in the experiment on Escherichia coli [1], in the experiment with Escherichia coli [2] and in the experiment with Escherichia coli [3] were 16 µg/mL (≈ 41.7 µM), 3 µg/mL (≈ 7.82 µM) and 0.06 µg/mL (≈ 0.156 µM), respectively.
For `CCN1CCN(C(=O)N[C@@H](C(=O)N[C@@H]2C(=O)N3[C@@H]2SC(C)(C)[C@@H]3C(=O)O)c2ccccc2)C(=O)C1=O` [PIPERACILLIN], the MIC was greater than 512 µg/mL with Escherichia coli [1], 512 µg/mL (≈ 989 µM) in the experiment on Escherichia coli [2] and 1 µg/mL (≈ 1.93 µM) in the experiment with Escherichia coli [3].
With `CC1(C)S[C@@H]2[C@H](NC(=O)[C@H](C(=O)O)c3ccsc3)C(=O)N2[C@H]1C(=O)O` [TICARCILLIN], the values for the MIC in the experiment with Escherichia coli [1], in the experiment with Escherichia coli [2] and with Escherichia coli [3] were greater than 512 µg/mL, greater than 512 µg/mL and 4 µg/mL (≈ 10.4 µM), respectively.

One may read the MIC as the lowest concentration found to suppress growth. High values mean a need for much substance, low ones inhibition by little substance.
